Source: ChEMBL document CHEMBL2029255, “Quantitative and site-directed chemical modification of hypocrellins toward direct drug delivery and effective photodynamic activity” (J Med Chem, 2012)
≈ marks a conversion by molar mass, not a printed value. Calls of active or inactive are those of the source. The calls are words filed in the database; no cut-off is given here.

Columns and labels:
[1] = Solubility of the compound in phosphate buffered saline at pH 7.4 after 12 hrs; format: physicochemical
Method in brief: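 Compound dissolved in PBS (pH 7.4) at a series of concentrations, kept 12 h in dark; absorption spectra recorded and absorbance plotted against concentration to derive solubility; mean of three independent experiments ± SEM.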

[2] = Photosensitization activity of the compound assessed as singlet oxygen production by DPA-bleaching method; format: physicochemical
BGC-823 [3] = assay: Cellular uptake in human BGC823 cells at 1 uM after 5 hrs by laser confocal fluorescence microscope analysis; format: ADME, cell-based; conditions: bgc-823, 5 h
Method in brief: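 BGC823 cells seeded on coverslips at 1 × 10^5, grown overnight at 37 °C, 5% CO2; medium removed, incubated with compound (1 μM) 5 h at 37 °C; rinsed three times with PBS, imaged by confocal microscopy with 488 nm argon laser excitation, emission 650–750 nm collected. Control without photosensitizer.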

[4] = Drug uptake in liposomes after 4 hrs; format: ADME, subcellular, Liposome; conditions: artificial membrane
Method in brief: (§1)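 Liposomes of egg phosphatidylcholine and cholesterol (film-ultrasonic method), 0.08 g/L in PBS pH 7.4. Compound from DMSO stock (2 mg/mL) diluted in PBS to 0–8 μM final, added to liposomes with stirring; absorption spectra recorded over time; peak absorbance plotted against concentration at the equilibration time (2, 4 or 5 h, depending on compound).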

BGC-823 [5] = assay: Cytotoxicity against human BGC823 cells assessed as cell death up to 76 nM after 24 hrs by MTT assay; format: functional, cell-based
Method in brief: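 Dark toxicity: BGC823 cells in DMEM/5% FBS seeded at 5 × 10^5 cells/mL, 24 h at 37 °C, 5% CO2; photosensitizer (0–76 nM) in FBS-free DMEM 5 h in dark; fresh medium, no irradiation, 24 h in dark; survival by MTT (90 min), formazan in DMSO, OD 570 nm.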

BGC-823 [6] = assay: Cytotoxicity against human BGC823 cells assessed as cell death preincubated for 5 hrs in dark condition followed by irradiation with a 532 nm laser of 20 J/cm2 for 1000 seconds measured after 24 hrs by MTT assay; format: functional, cell-based; conditions: BGC-823, light or radiation study
Method in brief: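 BGC823 cells in DMEM/5% FBS seeded at 5 × 10^5 cells/mL, 24 h at 37 °C, 5% CO2; photosensitizer (0, 19, 38, 57, 76 nM) in FBS-free DMEM, 5 h in dark; medium replaced, 532 nm laser irradiation 20 J/cm2 (20 mW/cm2) for 1000 s; 24 h dark; MTT 90 min, DMSO, OD 570 nm. IC50 = concentration killing 50% of cells.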

[7] = 1-Octanol-phosphate buffered saline partition coefficient of the compound at pH 7.4
[8] = Drug uptake in liposomes after 5 hrs; format: ADME, subcellular, Liposome; conditions: artificial membrane; method in brief: as §1
[9] = Drug uptake in liposomes after 2 hrs; format: ADME, subcellular, Liposome; conditions: artificial membrane; method in brief: as §1

Compound	solubility at 12 h [1] [µg/mL]	Activity [2]	Drug uptake (BGC-823 [3])	Drug uptake [4] [µM]	Activity (BGC-823 [5])	IC50 (BGC-823 [6]) [nM]	PC [7]	Drug uptake [8] [µM]	Drug uptake [9] [µM]
COc1c2c3c4c(c(OC)c(=O)c5c(O)cc(OC)c(c6c(OC)cc(O)c(c1=O)c63)c54)C(/C(C)=N/CCCCCS(=O)(=O)O)=C(C)C2	1700 (≈ 2.51 mM)	0.98	Active	6.5	inactive	22	9	–	–
COc1c2c3c4c(c(OC)c(=O)c5c(O)cc(OC)c(c6c(OC)cc(O)c(c1=O)c63)c54)C(/C(C)=N/CCCCS(=O)(=O)O)=C(C)C2	3900 (≈ 5.88 mM)	0.94	–	–	inactive	54	7.5	–	–
COc1c2c3c4c(c(OC)c(=O)c5c(O)cc(OC)c(c6c(OC)cc(O)c(c1=O)c63)c54)C(/C(C)=N/CCCCCCS(=O)(=O)O)=C(C)C2	200 (≈ 0.289 mM)	1.01	–	–	–	–	–	–	–
COc1c2c3c4c(c(OC)c(=O)c5c(O)cc(OC)c(c6c(OC)cc(O)c(c1=O)c63)c54)C(/C(C)=N/CCCS(=O)(=O)O)=C(C)C2	6600 (≈ 10.2 mM)	–	–	–	–	–	4.8	–	–
COC1=C(C(C)=O)C2=C(C)Cc3c(OC)c(=O)c(O)c4cc(OC)c5c(OC)cc(O)c6c(c2c3c4c56)C1=O	4.6 (≈ 0.0087 mM)	0.76	–	–	inactive	40	–	7	–
COc1c2c3c4c(c(NCCS(=O)(=O)O)c(=O)c5c(O)cc(OC)c(c6c(OC)cc(O)c(c1=O)c63)c54)CC(C)=C2C(C)=O	9200 (≈ 14.8 mM)	–	–	–	–	–	2.2	–	3
